Data reported in ChEMBL document CHEMBL3853291, “Polycyclic Polyprenylated Derivatives from Hypericum uralum: Neuroprotective Effects and Antidepressant-like Activity of Uralodin A” (2016).

Tests used:
[1] = test system: PC-12; test: Neuroprotective activity against corticosterone-induced cell injury in rat PC12 cells assessed as cell viability at 10 uM after 48 hrs by MTT assay (reference value: 55.6 +/- 0.87%); type: functional; conditions: PC-12, 48 h, read-out: Activity
[2] = test system: PC-12; test: Neuroprotective activity against corticosterone-induced cell injury in rat PC12 cells assessed as cell viability at 3 uM after 48 hrs by MTT assay (reference value: 55.6 +/- 0.87%); type: functional; conditions: PC-12, 48 h, read-out: Activity
[3] = test system: PC-12; test: Neuroprotective activity against corticosterone-induced cell injury in rat PC12 cells assessed as cell viability at 1 uM after 48 hrs by MTT assay (reference value: 55.6 +/- 0.87%); type: functional; conditions: PC-12, 48 h, read-out: Activity
[4] = test system: PC-12; test: Neuroprotective activity against corticosterone-induced cell injury in rat PC12 cells assessed as cell viability at 0.3 uM after 48 hrs by MTT assay (reference value: 55.6 +/- 0.87%); type: functional; conditions: PC-12, 48 h, read-out: Activity
[5] = test system: PC-12; test: Neuroprotective activity against corticosterone-induced cell injury in rat PC12 cells assessed as cell viability at 0.1 uM after 48 hrs by MTT assay (reference value: 55.6 +/- 0.87%); type: functional; conditions: PC-12, 48 h, read-out: Activity
[6] = Antidepressant-like activity in LPS-induced ICR mouse assessed as decrease in immobility time at 25 mg/kg, ig qd for 5 days followed by LPS stimulation on 5th day injected 30 mins post last dose measured 24 hrs after stimulation monitored for last 4 mins by tail suspension test relative to control; type: functional, organism-based; design: scale not given: the % may be the effect or the level left
Outline: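 Male ICR mice (18−22 g), n = 12 per group, given drug in 0.03% CMC-Na intragastrically once daily for 5 days. LPS 0.5 mg/kg i.p. 30 min after the last dose, with the test 24 h later. Mice visually and acoustically isolated, taped ~1 cm from the tail tip, hung 50 cm above the floor for 6 min. Passive motionless hanging timed over the last 4 min; mean ± SD.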

[7] = Antidepressant-like activity in LPS-induced ICR mouse assessed as decrease in immobility time at 25 mg/kg, ig qd for 5 days followed by LPS stimulation on 5th day injected 30 mins post last dose measured 24 hrs after stimulation monitored for last 4 mins by forced swim test relative to control; type: functional, organism-based; design: scale not given: the % may be the effect or the level left
Outline: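 Male ICR mice (18−22 g), 12 per group. Drug suspended in 0.03% CMC-Na and given intragastrically once daily for 5 days. LPS 0.5 mg/kg i.p. 30 min after the day-5 dose, with testing 24 h later. Mice swim 6 min at 25 ± 1 °C in a cylinder (20 cm high, 14 cm diameter, 10 cm water). Floating immobility scored over the last 4 min; mean ± SD.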

[8] = Antidepressant-like activity in LPS-induced ICR mouse assessed as decrease in immobility time at 13 mg/kg, ig qd for 5 days followed by LPS stimulation on 5th day injected 30 mins post last dose measured 24 hrs after stimulation monitored for last 4 mins by forced swim test relative to control; type: functional, organism-based; design: scale not given: the % may be the effect or the level left
Outline: (§1)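 Male ICR mice (18−22 g), n = 12 per group. Dosed intragastrically once daily for 5 days as a suspension in 0.03% CMC-Na. On day 5, LPS 0.5 mg/kg i.p. was given 30 min after dosing. Tests were run 24 h after LPS. FST used a 20 × 14 cm cylinder with 10 cm water at 25 ± 1 °C, 6 min swim. TST suspended mice 50 cm high by the tail tape for 6 min. Immobility was scored over the last 4 min.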

[9] = Antidepressant-like activity in LPS-induced ICR mouse assessed as decrease in immobility time at 26 mg/kg, ig qd for 5 days followed by LPS stimulation on 5th day injected 30 mins post last dose measured 24 hrs after stimulation monitored for last 4 mins by forced swim test relative to control; type: functional, organism-based; design: scale not given: the % may be the effect or the level left; outline: as §1
[10] = Antidepressant-like activity in LPS-induced ICR mouse assessed as decrease in immobility time at 13 mg/kg, ig qd for 5 days followed by LPS stimulation on 5th day injected 30 mins post last dose measured 24 hrs after stimulation monitored for last 4 mins by tail suspension test relative to control; type: functional, organism-based; design: scale not given: the % may be the effect or the level left; outline: as §1
[11] = Antidepressant-like activity in LPS-induced ICR mouse assessed as decrease in immobility time at 26 mg/kg, ig qd for 5 days followed by LPS stimulation on 5th day injected 30 mins post last dose measured 24 hrs after stimulation monitored for last 4 mins by tail suspension relative to control; type: functional, organism-based; design: scale not given: the % may be the effect or the level left; outline: as §1

Compound | viability at 10 µM [1] | viability at 3 µM [2] | viability at 1 µM [3] | viability at 0.3 µM [4] | viability at 0.1 µM [5] | Activity [6] | Activity [7] | Activity [8] | Activity [9] | Activity [10] | Activity [11]
CC(C)=CCC[C@]1(C)[C@@H](CC=C(C)C)C[C@]2(C[C@H](O)C(C)(C)O)C(=O)C(C(=O)C(C)C)=C3O[C@H](C(C)(C)O)C[C@@]31C2=O | 71.5% | 76.5% | 81.1% | 80% | 72.3% | – | – | – | – | – | –
CC(C)=CCC[C@]1(C)[C@@H](CC=C(C)C)C[C@@]2(CC=C(C)C)C(=O)[C@]1(C(=O)c1ccccc1)C(=O)C1=C2O[C@H](C(C)(C)O)C1 | 57% | 74.4% | 72.2% | 77.7% | 69.9% | – | – | – | – | – | –
CC(C)=CCC[C@]1(C)[C@@H](CC=C(C)C)C[C@]2(CC=C(C)C)C(=O)C3=C(OC(C)(C)[C@H](O)C3)[C@@]1(C(=O)C(C)C)C2=O | 75.1% | 91.5% | 81.8% | 61.4% | 80.3% | – | – | – | – | – | –
CC(C)=CCC[C@]1(C)[C@@H](CC=C(C)C)C[C@]23C[C@@H](C(C)(C)O)OC2=C(CC=C(C)C)C(=O)[C@@]1(C(=O)C(C)C)C3=O | 85.2% | 77.7% | 79.7% | 79.9% | 77.2% | – | – | – | – | – | –
CC(C)=CCC1=C2O[C@H](C(C)(C)O)CC[C@]3(C)[C@@H](CC=C(C)C)C[C@](C[C@H](O)C(C)(C)O)(C1=O)C(=O)[C@]23C(=O)c1ccccc1 | 53.2% | 59.7% | 65% | 57.5% | 55.9% | – | – | – | – | – | –
CC(C)=CCC[C@]1(C)[C@@H](CC=C(C)C)C[C@]23C[C@H](C(C)(C)O)OC2=C(CC=C(C)C)C(=O)[C@@]1(C(=O)c1ccccc1)C3=O | 86.6% | 78% | 68.1% | 72.8% | 82.9% | – | – | – | – | – | –
CC(C)=CCC1=C2O[C@H](C(C)(C)O)CC[C@]3(C)[C@@H](C[C@H](O)C(C)(C)O)C[C@](CC=C(C)C)(C1=O)C(=O)[C@]23C(=O)C(C)C | 72.9% | 90.7% | 93.5% | 84.4% | 91.7% | – | – | – | – | – | –
CC(C)=CCC1=C2O[C@H](C(C)(C)O)CC[C@]3(C)[C@@H](CC=C(C)C)C[C@](CC=C(C)C)(C1=O)C(=O)[C@]23C(=O)c1ccccc1 | 84.2% | 81.6% | 83.5% | 82.7% | 83.4% | – | – | – | – | – | –
CNCCC(Oc1ccc(C(F)(F)F)cc1)c1ccccc1 (stereo unspecified) [FLUOXETINE] | 69.6% | 59.1% | 70.1% | 66.2% | 77.7% | 23.1% | 33.7% | – | – | – | –
CC(C)=CCC[C@]1(C)[C@H](CC=C(C)C)C[C@]2(CC=C(C)C)C(=O)C(C(=O)C(C)C)=C3O[C@@H](C(C)(C)O)C[C@@]31C2=O | 61% | 63.8% | 77% | 68.1% | 80.9% | – | – | – | – | – | –
CC(C)=CCC[C@]1(C)[C@@H](CC=C(C)C)C[C@]2(C[C@H](O)C(C)(C)O)C(=O)C3=C(OC(C)(C)[C@@H](O)C3)[C@@]1(C(=O)c1ccccc1)C2=O | 80.9% | 72.5% | 78.5% | 77.7% | 77.9% | – | – | – | – | – | –
CC(C)=CCC[C@]1(C)[C@@H](CC=C(C)C)C[C@]2(CC=C(C)C)C(=O)C3=C(OC(C)(C)[C@H](O)C3)[C@@]1(C(=O)c1ccccc1)C2=O | 68.9% | 82.2% | 86.3% | 86.8% | 78.6% | – | – | – | – | – | –
CC(C)=CCC[C@]1(C)[C@@H](CC=C(C)C)C[C@]2(CC=C(C)C)C(=O)C(C(=O)c3ccccc3)=C3O[C@H](C(C)(C)O)C[C@@]31C2=O | 74.1% | 81.1% | 76.6% | 81.8% | 76.7% | – | – | – | – | – | –
CC(C)=CCC[C@]1(C)[C@@H](CC=C(C)C)C[C@]2(CC=C(C)C)C(=O)C3=C(OC(C)(C)[C@@H](O)C3)[C@@]1(C(=O)c1ccccc1)C2=O | 65.9% | 69% | 77.6% | 80.8% | 70% | – | – | – | – | – | –
CC(C)=CCC[C@]1(C)[C@@H](CC=C(C)C)C[C@@]2(CC=C(C)C)C(=O)[C@]1(C(=O)c1ccccc1)C(=O)C1=C2O[C@@H](C(C)(C)O)C1 | 75.9% | 72.9% | 74.7% | 56.6% | 55.6% | – | – | – | – | – | –
CC(C)=CCC[C@]1(C)[C@@H](CC=C(C)C)C[C@]23C[C@@H](C(C)(C)O)OC2=C(CC=C(C)C)C(=O)[C@@]1(C(=O)c1ccccc1)C3=O | 85.3% | 90.2% | 85.9% | 87.1% | 85.7% | – | – | 21.4% | 28.1% | 6.6% | 12.6%
CC(C)=CCC[C@]1(C)[C@@H](CC=C(C)C)C[C@]2(CC=C(C)C)C(=O)C(C(=O)c3ccccc3)=C3O[C@@H](C(C)(C)O)C[C@@]31C2=O | 68.1% | 77.7% | 78.5% | 72.9% | 78.6% | – | – | – | – | – | –
